Measurements published in PMC3909687 (Biochimica et biophysica acta, 2012).

Biological target: T1, CC1736 (Caulobacter vibrioides, UniProt Q9A7I7)
T1 sequence (Q9A7I7 1-148): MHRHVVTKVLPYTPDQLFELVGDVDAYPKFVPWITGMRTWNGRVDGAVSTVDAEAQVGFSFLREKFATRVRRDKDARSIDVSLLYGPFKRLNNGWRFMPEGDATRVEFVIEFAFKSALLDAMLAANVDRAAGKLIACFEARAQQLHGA
Assay: spin-column desalting separation, lipid extraction, HPLC-UV
Type: binding
Outline: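 Protein (2-3 nmol; cytochrome c 8-10 nmol as control) incubated with ligand (0.005–0.27 mM) in 20 mM MES pH 6.4, 100 mM NaCl, 5.0 mM CaCl2, 0.1 mM dodecyl maltoside, 1.0 mM TCEP, 2% ethanol, 45 min, 30 °C. Desalting spin column; protein by Lowry; eluate lipids by reversed-phase HPLC-UV.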

Row | Structure (SMILES) | Kd
1 | COC1=CC(=O)C(C)=C(C/C=C(\C)CC/C=C(\C)CCC=C(C)C)C1=O [DMQ3] | 140 ± 77 µM
2 | COC1=C(OC)C(=O)C(C/C=C(\C)CCC=C(C)C)=C(C)C1=O [Q2] | 18 ± 2 µM
3 | COC1=C(OC)C(=O)C(C/C=C(\C)CC/C=C(\C)CCC=C(C)C)=C(C)C1=O [Q3] | 35 ± 16 µM
